One data set deals with HaCaT. Nature of the data set: Cytotoxicity against human HaCaT cells assessed as inhibition of cell growth incubated for 72 hrs by MTT assay. Format: functional, cell-based. An outline of the steps: (§1)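 Cells in DMEM with 10% FCS, seeded 24 h before assay at 3 × 10^5 cells per mL and incubated overnight. DMSO stocks (20 mM) diluted to 20 μM–0.1 nM and added to cells for 72 h, with untreated controls. MTT added for the last 6 h, formazan dissolved in DMSO, OD read at 540 nm.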
A general note: Formazan colour is commonly taken as a measure of viable cells.

The test system of the next data set is BXPC-3. The experiment in a line: Cytotoxicity against human BxPC-3 cells assessed as inhibition of cell growth incubated for 72 hrs by MTT assay. The data set is classed as functional, cell-based. The following applies: BXPC-3, 72 h. The essentials: as §1
A further data set concerns HEK293. Nature of the data set: Cytotoxicity against human HEK293 cells assessed as inhibition of cell growth incubated for 72 hrs by MTT assay. The note with it: HEK293, 72 h. The data set is classed as functional, cell-based. The essentials:
as §1

Data set [1] has as its system COLO357. The experiment in a line: Cytotoxicity against human COLO-357 cells assessed as inhibition of cell growth incubated for 72 hrs by MTT assay. The note with it: COLO357, 72 h. Format: functional, cell-based. An outline of the steps:
as §1

Data set [2] can be described thus: Induction of cell cycle arrest in […] L929 cells assessed as G1 phase at 5 uM incubated for 72 hrs by propidium iodide staining based flow cytometry analysis (reference value: 91 %). The data set is classed as functional. On the technique in general: Flow cytometry measures light scatter and fluorescence of single cells or particles in a stream.
Data set [3] can be described thus: Induction of cell cycle arrest in […] L929 cells assessed as G2/M phase at 5 uM incubated for 72 hrs by propidium iodide staining based flow cytometry analysis (reference value: 8 %). Format: functional.
In data set [4] the test system is COLO357. The experiment in a line: Induction of mitotic arrest in human COLO357 cells assessed as disruption of mitotic spindle arrangement at 5 uM incubated for 72 hrs by immunofluorescence based confocal microscopic analysis. The data set is classed as functional, cell-based. An outline of the steps:
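COLO-357 cells (10^5 per coverslip) grown overnight, then exposed to 5 μM in complete medium for 72 h. Fixed in 1% paraformaldehyde and permeabilized with 0.1% Triton X100 in PBS. Stained with anti-β-tubulin antibody and AlexaFluor555 anti-mouse IgG, nuclei with Hoechst 33342, then imaged by confocal microscopy.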

The nature of data set [5]: Toxicity in iv dosed C57BL/6 mouse assessed as lethal dose measured after 24 hrs. The data set is classed as organism-based. The note with it: in vivo. An outline of the steps:
(§2)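 Acute toxicity in C57BL/6 mice, 6–8 weeks old, 10 per group. Each mouse got one intravenous dose of 4, 7, 10 or 13 mg kg–1. The dose range was set in preliminary experiments. Signs of toxicity (ruffled fur, poor mobility, lower body temperature) and lethality were recorded at 24 h and 48 h after injection. Survivors at 48 h were followed for 1 week. LD50 and LD100 were derived.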

The nature of data set [6]: Inhibition of lamb brain tubulin polymerization assessed as reduction in microtubule formation incubated for 40 mins by spectrophotometric analysis. Format: tissue-based, Ovis aries.
Data set [7] in a line: Induction of apoptosis in […] L929 cells at 5 uM incubated for 72 hrs by propidium iodide staining based flow cytometry analysis (reference value: 1.2 %). The data set is classed as functional.
In data set [8] the test system is COLO357. The experiment in a line: Induction of apoptosis in human COLO357 cells at 5 uM incubated for 72 hrs by propidium iodide staining based flow cytometry analysis (reference value: 0.3 %). The data set is classed as functional.
Data set [9] concerns COLO357. Nature of the data set: Induction of cell cycle arrest in human COLO357 cells assessed as G1 phase at 5 uM incubated for 72 hrs by propidium iodide staining based flow cytometry analysis (reference value: 91.1 %). Format: functional.
Data set [10] has as its system COLO357. The experiment in a line: Induction of cell cycle arrest in human COLO357 cells assessed as G2/M phase at 5 uM incubated for 72 hrs by propidium iodide staining based flow cytometry analysis (reference value: 7.2 %). The data set is classed as functional.
The nature of data set [11]: Toxicity in iv dosed C57BL/6 mouse assessed as lethal dose measured after 40 to 48 hrs. Format: organism-based. The following applies: in vivo, time 40-48 hrs; for LD50: C57BL/6, mouse; for LD100: mouse. The essentials:
as §2

Active and inactive are the calls of the source. The calls are words filed in the database; no cut-off is given here.

The record followed here is ChEMBL document CHEMBL4699416, “Allocolchicinoids bearing a Michael acceptor fragment for possible irreversible binding of tubulin” (RSC Med Chem, 2020).

As usually defined, the IC50 is the midpoint of a concentration-inhibition curve. As to `COC(=O)c1ccc2c(c1)[C@@H](NC(=O)COC(=O)/C=C/C(F)(F)F)CCc1cc(OC)c(OC)c(OC)c1-2`, the IC50 in the data set on HaCaT, in the data set with BXPC-3, in the data set on HEK293 and in the data set with COLO357 [1] was 16 nM in each case.
As for `C/C=C/C=C/C(=O)OCC(=O)N[C@H]1CCc2cc(OC)c(OC)c(OC)c2-c2cc3cc(COC(C)=O)oc3cc21`, the 50% inhibitory concentration (IC50) in the data set on HaCaT came to 0.6 nM; in the data set with BXPC-3 it was 16 nM; in the data set with HEK293, 3 nM; in the data set with COLO357 [1], 16 nM.
`COC(=O)c1ccc2c(c1)[C@@H](NC(=O)CNC(=O)C=C(C)C)CCc1cc(OC)c(OC)c(OC)c1-2`: the IC50 in the data set with HaCaT stood at 16 nM; in the data set on BXPC-3 it was 16 nM; in the data set with HEK293, 16 nM; in the data set with COLO357 [1], 80 nM.
For `COC(=O)c1ccc2c(c1)[C@@H](NC(=O)CNC(=O)/C=C/C(F)(F)F)CCc1cc(OC)c(OC)c(OC)c1-2`, the IC50 in the data set with HaCaT came to 16 nM; in the data set with BXPC-3 it was 16 nM; in the data set on HEK293 it was 80 nM; in the data set with COLO357 [1], 80 nM.
Usually LD50 stands for the dose expected to kill half of the subjects tested. As to `C/C=C/C=C/C(=O)OCC(=O)N[C@H]1CCc2cc(OC)c(OC)c(OC)c2-c2ccc(C(=O)OC)cc21`, the results for the Activity in [2], in [3] and in data set [7] were 40%, 61% and 5.6%, respectively. Further, the 50% inhibitory concentration (IC50) came to 0.6 nM with HaCaT; 3 nM with BXPC-3; 3 nM in the data set with HEK293; 6780 nM in data set [6]; 3 nM in the data set on COLO357 [1]. Also, the result in the data set with COLO357 [4] was Active. Moreover, the LD50 at 24 h in data set [5] (C57BL/6, mouse) was determined as 6.1 mg/kg. For the same compound, in data set [5] (mouse, 24 h), the LD100 worked out at 8.4 mg/kg.
Turning to `COC(=O)c1ccc2c(c1)[C@@H](NC(=O)COC(=O)CC(C)SC[C@@H](NC(C)=O)C(=O)OC)CCc1cc(OC)c(OC)c(OC)c1-2` (mixture of isomers), the half-maximal inhibitory concentration (IC50) in the data set with HaCaT stood at 16 nM; in the data set on BXPC-3 it was 16 nM; in the data set with HEK293, 16 nM; in the data set with COLO357 [1], 80 nM.
As to `C/C=C/C(=O)NCC(=O)N[C@H]1CCc2cc(OC)c(OC)c(OC)c2-c2ccc(C(=O)OC)cc21`, the IC50 in the data set on HaCaT, in the data set with BXPC-3, with HEK293 and in the data set with COLO357 [1] was 80 nM in each case.
Turning to `C=CC(=O)OCC(=O)N[C@H]1CCc2cc(OC)c(OC)c(OC)c2-c2ccc(C(=O)OC)cc21`, the half-maximal inhibitory concentration (IC50) in the data set on HaCaT, with BXPC-3, in the data set on HEK293 and with COLO357 [1] was 16 nM each time.
With `C/C=C/C=C/C(=O)NCC(=O)N[C@H]1CCc2cc(OC)c(OC)c(OC)c2-c2cc3cc(CO)oc3cc21`, the half-inhibitory concentration (IC50) with HaCaT, in the data set with BXPC-3, with HEK293 and in the data set with COLO357 [1] was 400 nM each time.
Take `C/C=C/C=C/C(=O)NCC(=O)N[C@H]1CCc2cc(OC)c(OC)c(OC)c2-c2ccc(C(=O)OC)cc21`: the IC50 in the data set on HaCaT was 3 nM; in the data set with BXPC-3, 3 nM; in the data set on HEK293 it was 16 nM; in the data set on COLO357 [1], 16 nM.
Regarding `COC(=O)c1ccc2c(c1)[C@@H](NC(=O)COC(=O)C=C(C)C)CCc1cc(OC)c(OC)c(OC)c1-2`, the IC50 turned out to be 3 nM in the data set with HaCaT, 3 nM in the data set on BXPC-3, 16 nM with HEK293 and 16 nM in the data set on COLO357 [1].
For `COc1cc2c(c(OC)c1OC)-c1ccc(OC)c(=O)cc1[C@@H](NC(C)=O)CC2` [COLCHICINE], the Activity in data set [2] is recorded as 30%; with COLO357 [8], 10%; in data set [3], 74%; in the data set with COLO357 [9], 33%; with COLO357 [10], 61%; in data set [7], 3%. The 50% inhibitory concentration (IC50) in the data set on HaCaT worked out at 3 nM; with BXPC-3, 16 nM; in the data set on HEK293, 16 nM; in the data set on COLO357 [1], 16 nM. Further, the outcome in the data set with COLO357 [4] was Active. Besides, the median lethal dose (LD50) in data set [11] was 8.5 mg/kg. Further, the LD100 in [11] is 10.9 mg/kg.
With `C=CC(=O)NCC(=O)N[C@H]1CCc2cc(OC)c(OC)c(OC)c2-c2ccc(C(=O)OC)cc21`, the IC50 turned out to be 80 nM in the data set with HaCaT, 80 nM in the data set with BXPC-3, 400 nM in the data set on HEK293 and 400 nM in the data set on COLO357 [1].
As to `C/C=C/C(=O)OCC(=O)N[C@H]1CCc2cc(OC)c(OC)c(OC)c2-c2ccc(C(=O)OC)cc21`, the 50% inhibitory concentration (IC50) in the data set on HaCaT stood at 3 nM; in the data set on BXPC-3, 16 nM; in the data set with HEK293, 3 nM; in the data set on COLO357 [1], 16 nM. Also, the Activity in the data set on COLO357 [8] was 9.3%; in the data set with COLO357 [9] it was 32%; with COLO357 [10] it was 60%. Besides, the result in the data set with COLO357 [4] was Active. For the same compound, the 50% lethal dose (LD50) in data set [11] stood at 6.5 mg/kg. In addition, the LD100 in data set [11] was 9.8 mg/kg.
